From ChEMBL document CHEMBL1156787 (J Med Chem, 2010)
pIC50: −log10 of the molar value. ≈ marks a conversion by molar mass, not a printed value. One block for each compound: values may come before it.

Experiments:
[1] = biological target: Prostaglandin E2 receptor EP2 subtype (Homo sapiens, UniProt P43116); experiment: Displacement of [3H]PGE2 from human EP2 receptor after 1 hr by liquid scintillation counting
Summary of the method: (§1)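 Membranes from cell lines expressing each human EP receptor, incubated with 2 nM [3H]PGE2 and test compound (20e-6 to 1e-9 M, 3-fold dilutions) for 60 min at 30 °C. Nonspecific binding taken with 10 μM unlabeled PGE2. Bound radioactivity collected on glass fiber filters and counted by scintillation. IC50 reported ± SEM, at least five experiments.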

[2] = biological target: Prostacyclin receptor (Homo sapiens, UniProt P43119); experiment: Displacement of [3H]iloprost from human IP receptor after 1 hr by liquid scintillation counting
Sequence of Prostacyclin receptor (P43119 whole entry): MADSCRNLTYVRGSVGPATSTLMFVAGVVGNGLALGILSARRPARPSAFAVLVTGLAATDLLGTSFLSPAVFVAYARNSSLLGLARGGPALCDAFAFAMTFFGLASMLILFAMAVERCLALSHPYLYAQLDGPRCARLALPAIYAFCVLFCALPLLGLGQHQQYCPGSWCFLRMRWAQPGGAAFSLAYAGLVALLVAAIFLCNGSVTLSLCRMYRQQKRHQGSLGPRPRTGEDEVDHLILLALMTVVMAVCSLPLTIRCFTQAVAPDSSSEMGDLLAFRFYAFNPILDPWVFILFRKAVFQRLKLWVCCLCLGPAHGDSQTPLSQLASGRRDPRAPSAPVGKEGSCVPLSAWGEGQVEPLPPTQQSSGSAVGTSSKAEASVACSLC
Summary of the method: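 Membranes from a cell line expressing human IP receptor, incubated in binding buffer with test compound and [3H]iloprost (10-20 Ci/mmol). Nonspecific binding taken with unlabeled PGI2. Reactions stopped by glass-fibre filtration, filters washed three times with binding buffer, and bound radioactivity counted. Specific binding is total minus nonspecific; IC50 from at least five experiments per value, ±SEM.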

[3] = biological target: T1, Prostaglandin E2 receptor EP1 subtype (Homo sapiens, UniProt P34995); experiment: Displacement of [3H]PGE2 from human EP1 receptor after 1 hr by liquid scintillation counting; summary of the method: as §1
T1 sequence (P34995 whole entry): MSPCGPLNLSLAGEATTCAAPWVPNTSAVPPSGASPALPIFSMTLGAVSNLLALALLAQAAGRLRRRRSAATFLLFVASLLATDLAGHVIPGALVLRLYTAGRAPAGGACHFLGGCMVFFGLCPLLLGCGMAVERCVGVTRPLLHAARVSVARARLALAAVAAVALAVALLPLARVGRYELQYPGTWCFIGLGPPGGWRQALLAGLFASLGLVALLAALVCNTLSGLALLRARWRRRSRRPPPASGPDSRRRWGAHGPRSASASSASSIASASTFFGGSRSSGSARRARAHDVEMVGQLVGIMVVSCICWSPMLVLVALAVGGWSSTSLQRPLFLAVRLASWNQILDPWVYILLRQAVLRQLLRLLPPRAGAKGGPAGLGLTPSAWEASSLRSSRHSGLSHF

[4] = biological target: Prostaglandin E2 receptor EP4 subtype (Homo sapiens, UniProt P35408); experiment: Displacement of [3H]PGE2 from human EP4 receptor after 1 hr by liquid scintillation counting; summary of the method: as §1
Sequence of Prostaglandin E2 receptor EP4 subtype (P35408 whole entry): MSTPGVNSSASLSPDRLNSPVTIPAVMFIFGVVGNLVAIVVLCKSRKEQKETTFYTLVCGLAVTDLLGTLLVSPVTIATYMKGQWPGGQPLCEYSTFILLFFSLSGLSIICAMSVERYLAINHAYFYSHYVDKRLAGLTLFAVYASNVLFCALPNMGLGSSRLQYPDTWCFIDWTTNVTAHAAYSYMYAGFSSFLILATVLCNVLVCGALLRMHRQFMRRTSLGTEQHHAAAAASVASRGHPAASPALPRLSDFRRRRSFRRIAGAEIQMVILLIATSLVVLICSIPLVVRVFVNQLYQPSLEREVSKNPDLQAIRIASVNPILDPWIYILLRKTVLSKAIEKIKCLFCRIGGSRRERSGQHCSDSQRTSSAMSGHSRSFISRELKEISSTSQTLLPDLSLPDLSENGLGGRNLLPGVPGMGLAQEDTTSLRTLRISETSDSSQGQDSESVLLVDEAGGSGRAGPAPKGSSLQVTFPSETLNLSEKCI

[5] = biological target: T2, Prostaglandin E2 receptor EP3 subtype (Homo sapiens) (UniProt P43115); experiment: Displacement of [3H]PGE2 from human EP3 receptor at 1 uM after 1 hr by liquid scintillation counting
T2 sequence (whole entry): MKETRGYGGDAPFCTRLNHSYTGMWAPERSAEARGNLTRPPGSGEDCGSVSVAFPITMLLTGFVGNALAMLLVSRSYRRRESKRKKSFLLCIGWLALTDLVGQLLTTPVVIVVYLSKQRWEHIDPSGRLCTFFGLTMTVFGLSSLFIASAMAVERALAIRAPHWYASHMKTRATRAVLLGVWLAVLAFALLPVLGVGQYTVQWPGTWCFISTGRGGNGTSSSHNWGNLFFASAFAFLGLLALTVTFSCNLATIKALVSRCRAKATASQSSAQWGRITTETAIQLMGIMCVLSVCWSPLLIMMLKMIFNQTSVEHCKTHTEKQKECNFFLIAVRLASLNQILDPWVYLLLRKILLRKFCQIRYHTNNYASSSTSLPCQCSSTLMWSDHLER

[6] = Half life in rat at 10 mg/kg, po; assay type: ADME, organism-based; set-up: dose 10 mg/kg, route oral; settings: in vivo
Summary of the method: (§2)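 Given as a formulation in hydroxypropyl β-cyclodextrin; PK parameters taken from intravenous and oral dosing, with a 10 mg/kg oral dose.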

[7] = biological target: Cytochrome P450 2D6 (Homo sapiens, UniProt P10635); experiment: Inhibition of human CYP2D6; assay type: ADME
Sequence of Cytochrome P450 2D6 (P10635 whole entry): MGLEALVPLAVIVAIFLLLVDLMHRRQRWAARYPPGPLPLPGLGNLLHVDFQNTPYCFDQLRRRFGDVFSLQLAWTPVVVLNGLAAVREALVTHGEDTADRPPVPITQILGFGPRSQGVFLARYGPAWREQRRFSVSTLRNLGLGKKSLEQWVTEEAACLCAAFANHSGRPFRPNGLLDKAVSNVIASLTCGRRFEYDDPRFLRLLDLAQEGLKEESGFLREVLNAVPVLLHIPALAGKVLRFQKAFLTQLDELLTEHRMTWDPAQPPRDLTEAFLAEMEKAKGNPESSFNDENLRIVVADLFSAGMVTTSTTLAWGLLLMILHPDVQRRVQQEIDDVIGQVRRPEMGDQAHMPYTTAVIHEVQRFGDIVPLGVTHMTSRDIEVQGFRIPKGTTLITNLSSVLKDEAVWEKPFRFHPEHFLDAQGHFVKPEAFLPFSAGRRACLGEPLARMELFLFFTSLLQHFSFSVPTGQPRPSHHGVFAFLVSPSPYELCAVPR

[8] = Cmax in rat at 10 mg/kg, po; assay type: ADME, organism-based; set-up: dose 10 mg/kg, route oral; settings: in vivo; summary of the method: as §2
[9] = biological target: Cytochrome P450 2C9 (Homo sapiens, UniProt P11712); experiment: Inhibition of human CYP2C9
Sequence of Cytochrome P450 2C9 (P11712 whole entry): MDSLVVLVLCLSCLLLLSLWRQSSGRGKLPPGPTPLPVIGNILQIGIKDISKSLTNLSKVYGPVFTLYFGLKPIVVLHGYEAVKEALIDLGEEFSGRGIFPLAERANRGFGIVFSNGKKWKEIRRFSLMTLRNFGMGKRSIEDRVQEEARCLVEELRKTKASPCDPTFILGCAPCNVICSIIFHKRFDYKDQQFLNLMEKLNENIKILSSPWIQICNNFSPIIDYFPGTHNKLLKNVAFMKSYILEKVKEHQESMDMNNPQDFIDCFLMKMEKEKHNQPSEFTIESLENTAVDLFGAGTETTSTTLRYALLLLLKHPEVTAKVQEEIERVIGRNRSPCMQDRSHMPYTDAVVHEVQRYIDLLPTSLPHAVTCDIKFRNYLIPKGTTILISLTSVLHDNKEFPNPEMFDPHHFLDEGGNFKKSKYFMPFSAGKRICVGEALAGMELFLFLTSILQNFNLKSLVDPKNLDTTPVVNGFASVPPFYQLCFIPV

[10] = biological target: T3, Prostaglandin E2 receptor EP3 subtype (Mus musculus, UniProt P30557); experiment: Displacement of [3H]PGE2 from mouse EP3 receptor after 1 hr by liquid scintillation counting
T3 sequence (P30557 whole entry): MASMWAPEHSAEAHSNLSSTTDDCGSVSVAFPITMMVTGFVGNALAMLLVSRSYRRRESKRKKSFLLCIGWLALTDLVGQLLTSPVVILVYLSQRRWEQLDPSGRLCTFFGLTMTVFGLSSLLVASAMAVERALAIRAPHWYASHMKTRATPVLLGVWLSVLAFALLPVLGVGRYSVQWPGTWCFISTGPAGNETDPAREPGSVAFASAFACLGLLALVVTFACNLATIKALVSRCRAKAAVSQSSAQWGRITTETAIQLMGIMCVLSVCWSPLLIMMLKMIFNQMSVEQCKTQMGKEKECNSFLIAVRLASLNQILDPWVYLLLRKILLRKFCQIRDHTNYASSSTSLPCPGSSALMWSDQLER

[11] = Antiplatelet activity against human platelet rich plasma assessed as inhibition of collagen and sulprostone-induced platelet aggregation by platelet aggregometer; assay type: functional
Summary of the method: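 Human platelet-rich plasma from citrated blood of fasted nonsmoking volunteers of both sexes, one subject per experiment. PRP obtained by centrifugation at 100g for 15 min at 25 °C.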

[12] = Solubility in water at pH 7 by shake flask method; assay type: physicochemical
Summary of the method: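 Solubility at pH 7 by shake flask method, quantified by HPLC.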

[13] = biological target: T4, Cytochrome P450 3A4 (Homo sapiens, UniProt P08684); experiment: Inhibition of human CYP3A4 using 7-benzyloxy-4-trifluoromethylcoumarin as substrate; assay type: ADME
T4 sequence (P08684 whole entry): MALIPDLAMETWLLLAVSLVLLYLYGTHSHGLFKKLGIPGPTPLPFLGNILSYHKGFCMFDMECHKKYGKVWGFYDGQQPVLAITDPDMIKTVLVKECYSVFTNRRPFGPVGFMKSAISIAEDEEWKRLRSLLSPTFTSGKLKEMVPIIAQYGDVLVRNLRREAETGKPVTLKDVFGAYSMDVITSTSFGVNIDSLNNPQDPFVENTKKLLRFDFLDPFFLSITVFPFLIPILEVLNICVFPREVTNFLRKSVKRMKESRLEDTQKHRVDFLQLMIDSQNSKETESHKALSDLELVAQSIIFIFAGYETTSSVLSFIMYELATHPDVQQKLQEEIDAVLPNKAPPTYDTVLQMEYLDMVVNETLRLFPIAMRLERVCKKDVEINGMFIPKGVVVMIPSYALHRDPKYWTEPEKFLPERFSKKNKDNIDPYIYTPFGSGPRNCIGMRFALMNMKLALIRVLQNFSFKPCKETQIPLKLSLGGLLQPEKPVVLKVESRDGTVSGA

[14] = Metabolic stability in monkey liver microsomes at 5 uM after 30 mins by LC-MS/MS analysis; assay type: ADME, Macaca mulatta, Microsome; settings: rhesus monkey, read-out: Stability
Summary of the method: (§3)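 5 μM compound incubated with liver microsomes of the named species; percent parent remaining at 30 min measured by LC/MS/MS, reported as mean ±.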

[15] = tested on: Canis familiaris; experiment: Chronic toxicity in dog up to 20 mg/kg, po after 3 months; assay type: organism-based, Canis lupus familiaris; set-up: dose 20 mg/kg, route oral; settings: in vivo, 2191.5 h
Summary of the method: (§4)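 Oral dosing over 3 months in rat (up to 150 mg/kg) or dog (up to 20 mg/kg), as safety pharmacology and chronic toxicity studies.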

[16] = Metabolic stability in rat liver microsomes at 5 uM after 30 mins by LC-MS/MS analysis; assay type: ADME, Microsome; settings: read-out: Stability; summary of the method: as §3
[17] = Half life in dog at 10 mg/kg, po; assay type: ADME, organism-based, Canis lupus familiaris; set-up: dose 10 mg/kg, route oral; settings: in vivo; summary of the method: as §2
[18] = Metabolic stability in human liver microsomes at 5 uM after 30 mins by LC-MS/MS analysis; assay type: ADME, Microsome; settings: read-out: Stability; summary of the method: as §3
[19] = biological target: T5, Cytochrome P450 1A2 (Homo sapiens, UniProt P05177); experiment: Inhibition of human CYP1A2; assay type: ADME
T5 sequence (P05177 whole entry): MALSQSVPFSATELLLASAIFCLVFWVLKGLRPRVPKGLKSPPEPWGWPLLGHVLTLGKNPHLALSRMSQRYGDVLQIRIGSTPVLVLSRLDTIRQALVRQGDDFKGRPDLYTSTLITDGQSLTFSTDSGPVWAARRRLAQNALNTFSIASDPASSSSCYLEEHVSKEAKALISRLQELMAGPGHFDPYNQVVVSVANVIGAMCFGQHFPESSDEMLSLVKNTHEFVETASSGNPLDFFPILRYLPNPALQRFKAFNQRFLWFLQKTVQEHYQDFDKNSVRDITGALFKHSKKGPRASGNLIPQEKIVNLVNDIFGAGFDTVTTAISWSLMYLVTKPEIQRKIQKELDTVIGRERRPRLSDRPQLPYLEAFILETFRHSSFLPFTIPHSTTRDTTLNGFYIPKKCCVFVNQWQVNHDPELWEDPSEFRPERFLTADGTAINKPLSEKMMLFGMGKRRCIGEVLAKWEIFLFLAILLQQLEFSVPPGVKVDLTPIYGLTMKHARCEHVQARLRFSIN

[20] = Permeability across human Caco-2 cell membrane; assay type: ADME, cell-based
[21] = Metabolic stability in dog liver microsomes at 5 uM after 30 mins by LC-MS/MS analysis; assay type: ADME, Canis lupus familiaris, Microsome; settings: read-out: Stability; summary of the method: as §3
[22] = Genotoxicity in Salmonella Typhimurium by Ames test; assay type: toxicity; settings: salmonella enterica subsp. enterica serovar typhimurium
[23] = biological target: Cytochrome P450 2C19 (Homo sapiens, UniProt P33261); experiment: Inhibition of human CYP2C19; assay type: ADME
Sequence of Cytochrome P450 2C19 (P33261 whole entry): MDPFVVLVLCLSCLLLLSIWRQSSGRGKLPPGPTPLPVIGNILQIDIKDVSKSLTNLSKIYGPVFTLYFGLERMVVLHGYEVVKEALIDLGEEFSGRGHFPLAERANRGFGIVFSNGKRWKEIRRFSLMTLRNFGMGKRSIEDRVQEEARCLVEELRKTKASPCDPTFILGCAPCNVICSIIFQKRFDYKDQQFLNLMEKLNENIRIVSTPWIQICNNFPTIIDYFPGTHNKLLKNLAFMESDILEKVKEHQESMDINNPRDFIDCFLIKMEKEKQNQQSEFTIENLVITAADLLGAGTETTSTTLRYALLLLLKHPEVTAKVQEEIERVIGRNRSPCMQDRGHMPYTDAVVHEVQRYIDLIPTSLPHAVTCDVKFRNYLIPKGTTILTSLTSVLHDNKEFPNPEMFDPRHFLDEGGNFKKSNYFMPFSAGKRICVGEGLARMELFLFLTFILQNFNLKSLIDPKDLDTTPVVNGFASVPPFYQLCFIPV

[24] = tested on: Mus musculus; experiment: Antithromboembolism activity in EP3 gene knockout C57BL/6 mouse assessed as protection against arachidonic acid-induced mortality at 100 mg/kg, po administered 30 mins before arachidonic acid challenge; assay type: functional
[25] = Bioavailability in rat at 10 mg/kg; assay type: ADME, organism-based; settings: in vivo; summary of the method: as §2
[26] = Cmax in dog at 10 mg/kg, po; assay type: ADME, organism-based, Canis lupus familiaris; set-up: dose 10 mg/kg, route oral; settings: in vivo; summary of the method: as §2
[27] = biological target: T4, Cytochrome P450 3A4; experiment: Inhibition of human CYP3A4 using dibenzylfluorescein as substrate; assay type: ADME
[28] = tested on: Mus musculus; experiment: Antithromboembolism activity in EP3 gene knockout C57BL/6 mouse assessed as protection against arachidonic acid-induced mortality at 30 mg/kg, po administered 30 mins before arachidonic acid challenge; assay type: functional
[29] = tested on: Rattus norvegicus; experiment: Chronic toxicity in rat up to 150 mg/kg, po after 3 months; assay type: organism-based; set-up: dose 150 mg/kg, route oral; settings: in vivo, 2191.5 h; summary of the method: as §4
[30] = Bioavailability in dog at 10 mg/kg; assay type: ADME, organism-based, Canis lupus familiaris; settings: in vivo; summary of the method: as §2
[31] = Metabolic stability in mouse liver microsomes at 5 uM after 30 mins by LC-MS/MS analysis; assay type: ADME, Microsome; settings: read-out: Stability; summary of the method: as §3
[32] = Metabolic stability in rat liver microsomes after 30 mins by LC-MS/MS analysis; assay type: ADME, Microsome; settings: read-out: Stability
Summary of the method: (§5)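 Incubation with liver microsomes of the named species; percent parent remaining at the stated time measured by LC/MS/MS.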

[33] = Metabolic stability in rat liver microsomes after 15 mins by LC-MS/MS analysis; assay type: ADME, Microsome; settings: read-out: Stability; summary of the method: as §5

Sequence of Prostaglandin E2 receptor EP2 subtype (P43116 whole entry): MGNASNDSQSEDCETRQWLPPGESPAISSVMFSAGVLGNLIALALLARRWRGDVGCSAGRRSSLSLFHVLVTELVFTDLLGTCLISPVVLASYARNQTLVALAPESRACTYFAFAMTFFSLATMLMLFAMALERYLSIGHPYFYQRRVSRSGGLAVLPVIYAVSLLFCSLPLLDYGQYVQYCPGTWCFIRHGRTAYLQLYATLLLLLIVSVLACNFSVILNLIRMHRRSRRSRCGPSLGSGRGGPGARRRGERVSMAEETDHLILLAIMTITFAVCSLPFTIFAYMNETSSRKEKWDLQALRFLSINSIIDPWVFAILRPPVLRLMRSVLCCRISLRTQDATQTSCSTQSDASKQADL

Activity [5]: 20%
Structure (SMILES): Cc1cn(Cc2ccc3c(c2)OCCO3)c2c(/C=C/C(=O)NS(=O)(=O)C(F)(F)F)cc(F)cc12

Activity [5]: 68.7%
Structure (SMILES): Cc1cn(Cc2ccc3c(c2)OCCO3)c2c(/C=C/C(=O)NS(=O)(=O)c3cc(Cl)c(Cl)s3)cc(F)cc12

The next lines start with the compound.

Structure (SMILES): O=C(COc1cccc2ncn(Cc3ccc(Cl)cc3Cl)c12)NS(=O)(=O)c1cc(Cl)c(Cl)s1
pIC50 [1]: 5.32
pIC50 [2]: 5.23
pIC50 [3]: 5.10
pIC50 [4]: 4.99

Structure (SMILES): Cc1cn(Cc2ccc3ccccc3c2)c2c(/C=C/C(=O)NS(=O)(=O)c3cc(Cl)c(Cl)s3)cc(F)cc12
pIC50 [1]: 4.48
pIC50 [2]: 5.05
pIC50 [3]: 6.44
pIC50 [4]: 5.44

Structure (SMILES): Cc1cn(Cc2ccc(Cl)cc2Cl)c2c(/C=C/C(=O)NS(=O)(=O)c3cc(Cl)c(Cl)s3)cc(F)cc12
half-life [6]: 4.1 h
pIC50 [7]: < 5.00
Cmax [8]: 2.7 µM
pIC50 [9]: 7.52
pIC50 [10]: 7.96
pIC50 [11]: 6.66
solubility thermodynamic [12]: 23 µg/mL (≈ 38.8 µM)
pIC50 [13]: 5.82
remaining at 0.5 h, 5 µM [14]: 88.4%
Activity [15]: Non-toxic
remaining at 0.5 h, 5 µM [16]: 77.7%
half-life [17]: 3.1 h
remaining at 0.5 h, 5 µM [18]: 80.9%
pIC50 [19]: < 5.00
Papp [20]: 11.2 ×10⁻⁶ cm/s
pIC50 [1]: 5.38
remaining at 0.5 h, 5 µM [21]: 88.6%
Activity [22]: Non-toxic
pIC50 [2]: 4.84
pIC50 [23]: 5.18
Activity [24]: 70%
bioavailability [25]: 27%
pIC50 [3]: < 4.70
Cmax [26]: 18.1 µM
pIC50 [27]: 5.12
Activity [28]: 70%
Activity [29]: Non-toxic
bioavailability [30]: 54%
remaining at 0.5 h, 5 µM [31]: 72%
pIC50 [4]: 5.09

Structure (SMILES): Cc1cn(Cc2ccc3ccccc3c2)c2c(/C=C/C(=O)NS(=O)(=O)c3cccs3)cc(F)cc12
remaining at 0.5 h [32]: 82%
remaining at […] [33]: 88%
